ChEMBL document CHEMBL4828713, “DNA-Encoded Library Hit Confirmation: Bridging the Gap Between On-DNA and Off-DNA Chemistry” (ACS Med Chem Lett, 2021)

Key:
[1] = molecular target: Epidermal growth factor receptor (Homo sapiens, UniProt P00533); assay: Inhibition of EGFR (unknown origin)
TGF-beta receptor type-1 = molecular target: T1, TGF-beta receptor type-1 (Homo sapiens, UniProt P36897); assay: Inhibition of ALK5 (unknown origin)
T1 sequence (P36897 whole entry): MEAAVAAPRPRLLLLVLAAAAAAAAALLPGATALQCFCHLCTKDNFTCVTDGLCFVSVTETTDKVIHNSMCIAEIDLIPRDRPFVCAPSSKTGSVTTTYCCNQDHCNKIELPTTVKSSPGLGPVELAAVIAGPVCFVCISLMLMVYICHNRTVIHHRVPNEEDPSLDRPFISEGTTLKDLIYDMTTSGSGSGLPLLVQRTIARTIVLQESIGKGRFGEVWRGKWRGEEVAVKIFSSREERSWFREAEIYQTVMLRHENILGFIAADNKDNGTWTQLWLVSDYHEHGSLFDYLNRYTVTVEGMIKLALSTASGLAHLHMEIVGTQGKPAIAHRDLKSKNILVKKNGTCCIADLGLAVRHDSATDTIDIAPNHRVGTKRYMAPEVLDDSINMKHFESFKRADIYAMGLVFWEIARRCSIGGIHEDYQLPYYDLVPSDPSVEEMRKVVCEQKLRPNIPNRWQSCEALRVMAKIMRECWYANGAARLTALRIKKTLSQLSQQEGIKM

[2] = molecular target: T2, Receptor-interacting serine/threonine-protein kinase 2 (Homo sapiens, UniProt O43353); assay: Inhibition of RIP2 (unknown origin)
T2 sequence (O43353 whole entry): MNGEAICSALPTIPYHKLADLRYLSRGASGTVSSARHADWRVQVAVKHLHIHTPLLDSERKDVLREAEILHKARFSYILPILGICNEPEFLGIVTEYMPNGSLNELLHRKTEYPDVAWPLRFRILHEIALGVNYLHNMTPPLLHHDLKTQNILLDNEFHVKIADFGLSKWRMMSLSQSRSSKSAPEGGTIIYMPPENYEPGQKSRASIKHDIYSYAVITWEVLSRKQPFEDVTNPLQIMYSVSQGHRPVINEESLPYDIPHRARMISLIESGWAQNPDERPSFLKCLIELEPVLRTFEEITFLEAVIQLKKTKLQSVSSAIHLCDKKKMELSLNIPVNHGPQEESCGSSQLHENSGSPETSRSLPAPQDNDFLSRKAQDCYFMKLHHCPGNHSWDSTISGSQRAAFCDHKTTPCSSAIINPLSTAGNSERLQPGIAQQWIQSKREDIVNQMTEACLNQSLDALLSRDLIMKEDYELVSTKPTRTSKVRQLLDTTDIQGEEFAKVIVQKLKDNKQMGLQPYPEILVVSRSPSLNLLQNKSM

[3] = molecular target: Vascular endothelial growth factor receptor 2 (Homo sapiens, UniProt P35968); assay: Inhibition of VEGFR2 (unknown origin)
Chain of Vascular endothelial growth factor receptor 2 (P35968 whole entry): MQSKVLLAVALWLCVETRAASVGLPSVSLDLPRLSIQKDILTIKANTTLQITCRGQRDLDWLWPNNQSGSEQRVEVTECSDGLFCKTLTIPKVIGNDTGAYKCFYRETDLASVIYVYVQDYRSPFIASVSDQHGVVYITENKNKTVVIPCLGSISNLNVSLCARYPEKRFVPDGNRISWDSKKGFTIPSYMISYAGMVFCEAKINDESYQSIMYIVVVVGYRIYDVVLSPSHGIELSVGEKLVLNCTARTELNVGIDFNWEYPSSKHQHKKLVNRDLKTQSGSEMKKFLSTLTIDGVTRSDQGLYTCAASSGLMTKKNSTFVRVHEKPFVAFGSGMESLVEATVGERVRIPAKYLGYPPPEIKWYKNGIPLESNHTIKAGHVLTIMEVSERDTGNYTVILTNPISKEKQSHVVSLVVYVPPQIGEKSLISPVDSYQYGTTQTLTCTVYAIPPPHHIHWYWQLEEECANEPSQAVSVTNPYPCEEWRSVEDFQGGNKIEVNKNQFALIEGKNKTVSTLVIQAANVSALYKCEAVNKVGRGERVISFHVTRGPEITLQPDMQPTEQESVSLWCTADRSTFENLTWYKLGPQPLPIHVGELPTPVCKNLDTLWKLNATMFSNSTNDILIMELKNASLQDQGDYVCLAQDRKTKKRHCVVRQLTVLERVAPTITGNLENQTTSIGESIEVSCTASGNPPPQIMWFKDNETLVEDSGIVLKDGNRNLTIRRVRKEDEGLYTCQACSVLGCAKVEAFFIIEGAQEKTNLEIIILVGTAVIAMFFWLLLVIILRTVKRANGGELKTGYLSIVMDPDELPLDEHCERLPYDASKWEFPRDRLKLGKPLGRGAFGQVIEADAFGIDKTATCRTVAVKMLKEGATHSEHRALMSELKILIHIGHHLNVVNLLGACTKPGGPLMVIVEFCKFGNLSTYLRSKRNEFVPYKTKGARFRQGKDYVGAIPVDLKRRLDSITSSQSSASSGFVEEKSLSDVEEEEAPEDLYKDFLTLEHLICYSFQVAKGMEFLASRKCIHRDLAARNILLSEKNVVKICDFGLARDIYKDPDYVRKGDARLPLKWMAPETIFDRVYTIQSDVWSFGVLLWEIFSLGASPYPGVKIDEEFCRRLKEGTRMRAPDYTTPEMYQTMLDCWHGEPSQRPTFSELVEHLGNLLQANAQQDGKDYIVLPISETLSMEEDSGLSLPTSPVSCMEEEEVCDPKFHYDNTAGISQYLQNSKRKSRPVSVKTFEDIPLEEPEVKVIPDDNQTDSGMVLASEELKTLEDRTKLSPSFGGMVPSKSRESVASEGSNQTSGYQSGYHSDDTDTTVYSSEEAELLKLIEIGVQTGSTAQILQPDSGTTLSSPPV

[4] = molecular target: T2, Receptor-interacting serine/threonine-protein kinase 2; assay: Relative binding affinity to RIP2 (unknown origin) by affinity selection mass spectrometry analysis
Summary of the method: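 Test material was freed from the DNA headpiece by cleaving the tetrahydropyranyl linker with 0.1% formic acid at 60 °C for 1 h. The released compound was then tested by affinity selection mass spectrometry, and binding was expressed as relative binding affinity (%RBA).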

[5] = molecular target: T2, Receptor-interacting serine/threonine-protein kinase 2; assay: Inhibition of RIP2 (unknown origin) by biochemical assay
[6] = molecular target: T2, Receptor-interacting serine/threonine-protein kinase 2; assay: Inhibition of RIP2 (unknown origin) by fluorescence polarization based binding assay

Chain of Epidermal growth factor receptor (P00533 whole entry): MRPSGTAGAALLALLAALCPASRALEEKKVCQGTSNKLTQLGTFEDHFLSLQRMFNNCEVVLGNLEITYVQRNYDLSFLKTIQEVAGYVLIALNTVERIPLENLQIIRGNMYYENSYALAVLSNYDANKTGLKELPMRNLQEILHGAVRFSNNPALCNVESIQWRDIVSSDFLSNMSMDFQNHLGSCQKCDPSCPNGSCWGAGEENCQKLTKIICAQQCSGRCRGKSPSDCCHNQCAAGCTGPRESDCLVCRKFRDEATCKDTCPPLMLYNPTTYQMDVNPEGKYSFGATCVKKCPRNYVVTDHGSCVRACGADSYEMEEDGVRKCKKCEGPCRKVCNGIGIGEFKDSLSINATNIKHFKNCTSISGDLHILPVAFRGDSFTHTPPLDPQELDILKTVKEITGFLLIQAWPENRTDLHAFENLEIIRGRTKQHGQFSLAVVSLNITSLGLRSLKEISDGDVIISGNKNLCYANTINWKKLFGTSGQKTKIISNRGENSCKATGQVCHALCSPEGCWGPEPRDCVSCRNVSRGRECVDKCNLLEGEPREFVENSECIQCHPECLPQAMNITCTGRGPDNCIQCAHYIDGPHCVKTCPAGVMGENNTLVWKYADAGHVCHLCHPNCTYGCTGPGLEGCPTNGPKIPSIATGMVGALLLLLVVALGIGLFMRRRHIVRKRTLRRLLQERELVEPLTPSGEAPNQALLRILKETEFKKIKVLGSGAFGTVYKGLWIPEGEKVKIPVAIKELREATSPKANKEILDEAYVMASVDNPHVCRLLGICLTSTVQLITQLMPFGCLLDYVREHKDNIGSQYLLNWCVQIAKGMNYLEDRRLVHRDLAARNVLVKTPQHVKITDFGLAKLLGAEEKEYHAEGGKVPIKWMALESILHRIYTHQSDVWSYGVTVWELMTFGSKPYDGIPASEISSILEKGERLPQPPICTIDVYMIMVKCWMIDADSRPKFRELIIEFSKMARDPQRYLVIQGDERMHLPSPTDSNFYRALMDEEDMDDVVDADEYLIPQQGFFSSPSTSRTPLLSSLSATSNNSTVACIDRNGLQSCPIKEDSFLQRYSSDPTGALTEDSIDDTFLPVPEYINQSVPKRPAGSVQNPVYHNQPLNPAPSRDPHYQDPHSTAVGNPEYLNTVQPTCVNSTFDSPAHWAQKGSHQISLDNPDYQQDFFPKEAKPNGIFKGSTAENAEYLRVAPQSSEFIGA

c1ccc(-c2ccc3c(Nc4ccc5scnc5c4)ccnc3c2)cc1
IC50 [1]: 2500 nM
IC50 (TGF-beta receptor type-1): 2500 nM
IC50 [2]: 16 nM
IC50 [3]: 16 nM

NC(=O)c1cc(CNc2ccc3scnc3c2)cc(-c2ccc3c(Nc4ccc5scnc5c4)ccnc3c2)c1
RBA [4]: 58%

COCCn1c(-c2cnc(-c3ccc(Cl)cc3)[nH]2)nc2cc(C(=O)NCCO)ccc21
RBA [4]: 30%

Oc1cc(Nc2ccnc3cc(-c4ccccc4)ccc23)ccc1Cl
IC50 [1]: 100 nM
IC50 (TGF-beta receptor type-1): 79 nM
IC50 [2]: 6 nM
IC50 [3]: < 1 nM

COCCNC(=O)c1cc(CNc2ccc(Cl)c(O)c2)cc(-c2ccc3c(Nc4ccc(Cl)c(O)c4)ccnc3c2)c1
IC50 [5]: 6 nM

COCCNC(=O)c1cc(CNc2ccc(Cl)c(O)c2)cc(-c2ccc3c(Cl)ccnc3c2)c1
IC50 [6]: > 50000 nM

NC(=O)c1cc(C=O)cc(-c2ccc3c(Nc4ccc5scnc5c4)ccnc3c2)c1
RBA [4]: 70%
